Columns and labels:
[1] = test system: Mus musculus; assay: Minimal dose able to induce a statistically significant increase of the pain threshold, done on mouse; sc; assay type: functional
In short: (§1)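 Mouse hot plate test (52.5 ± 0.1 °C, 45 s cutoff) after sc dosing, in male Swiss-Webster mice. The value is the lowest dose giving a statistically significant rise in pain threshold. Dunnett's two-tailed test compared treated mice at maximum reaction time with pretest time, P < 0.05.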

[2] = test system: Mus musculus; assay: Licking latency was measured after 45 min treatment (at dose=5 mg/kg) by using mouse hot plate test; assay type: functional
In short: (§2)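 Male Swiss-Webster mice (22-28 g), 23 ± 1 °C, 12-h light/dark cycle, food and water ad libitum. Hot plate at 52.5 ± 0.1 °C with licking latency as read-out and 45 s cutoff. Mice with pre-drug latency below 12 or over 18 s were rejected. Compounds given sc, 5-12 mice per test. Significance was assessed by Dunnett's two-tailed test, P < 0.05.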

[3] = test system: TE-671; assay: Cholinergic interactions was measured with FLIPR device on TE671 cells and given as Intrinsic activity; assay type: functional, Homo sapiens
In short: (§3)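 Cells were plated on poly(ethylenimine)-coated plates and used about 72 h later. Loading was Fluo-3 AM for 1 h at 37 °C, followed by washes in Hepes-salts buffer, pH 7.4. FLIPR recorded Ca2+ fluorescence over 5 min after agonist addition. Responses were normalized to 100 µM nicotine (100%) and unloaded cells (0%), and EC50 and intrinsic activity were derived from concentration-response curves.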

[4] = test system: Mus musculus; assay: Licking latency was measured before treatment (at dose=10 mg/kg) by using mouse hot plate test; assay type: functional; in short: as §2
[5] = test system: IMR-32; assay: Cholinergic interactions was measured with FLIPR device on cells of IMR-32 human neuroblastoma clonal line and given as Intrinsic activity; assay type: functional; in short: as §3
[6] = test system: Mus musculus; assay: Licking latency was measured after 30 min treatment (at dose=5 mg/kg) by using mouse hot plate test; assay type: functional; in short: as §2
[7] = test system: Mus musculus; assay: Maximal nontoxic dose of the compound, done on mouse; sc; assay type: functional
In short: (§4)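 Male Swiss-Webster mice dosed sc. The value is the highest dose causing no visible behavioural change (tremors, convulsions, hypomotility etc.), so that treated mice could not be told apart from untreated ones. Behaviour was scored by the Irwin method in groups of at least 10 animals.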

[8] = test system: K177 cell line; assay: Cholinergic interactions was measured with FLIPR device on […] cells and given as Intrinsic activity; assay type: functional, Homo sapiens; in short: as §3
[9] = organism: Mus musculus; assay: Analgesic efficacy is expressed as percentage of that morphine, done on mouse.; assay type: functional
[10] = molecular target: Neuronal acetylcholine receptor; alpha4/beta2 (Rattus norvegicus, UniProt P09483+P12390); assay: Cholinergic interactions was measured as displaced [3H][…] from Nicotinic acetylcholine receptor alpha4-beta2 in rat brain membranes; assay type: cell membranes
Chain of Neuronal acetylcholine receptor; alpha4/beta2 (P09483 whole entry): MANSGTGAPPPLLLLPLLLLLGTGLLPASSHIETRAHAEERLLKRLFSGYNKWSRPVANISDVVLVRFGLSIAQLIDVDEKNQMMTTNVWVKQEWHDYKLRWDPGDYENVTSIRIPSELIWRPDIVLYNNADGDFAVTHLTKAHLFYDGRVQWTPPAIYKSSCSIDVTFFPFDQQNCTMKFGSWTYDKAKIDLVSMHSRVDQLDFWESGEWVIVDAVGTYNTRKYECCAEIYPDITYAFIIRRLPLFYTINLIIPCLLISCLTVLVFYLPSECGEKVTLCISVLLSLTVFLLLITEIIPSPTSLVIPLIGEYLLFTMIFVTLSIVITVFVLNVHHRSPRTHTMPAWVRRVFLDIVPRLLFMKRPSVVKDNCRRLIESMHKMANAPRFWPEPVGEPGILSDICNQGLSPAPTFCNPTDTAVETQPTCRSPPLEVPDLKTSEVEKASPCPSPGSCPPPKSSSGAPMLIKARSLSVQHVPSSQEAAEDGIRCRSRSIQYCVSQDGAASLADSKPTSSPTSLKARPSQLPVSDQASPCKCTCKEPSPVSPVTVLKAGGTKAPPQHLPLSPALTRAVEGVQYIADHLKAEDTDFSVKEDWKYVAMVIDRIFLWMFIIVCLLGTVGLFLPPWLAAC
Chain of Neuronal acetylcholine receptor; alpha4/beta2 (P12390 whole entry): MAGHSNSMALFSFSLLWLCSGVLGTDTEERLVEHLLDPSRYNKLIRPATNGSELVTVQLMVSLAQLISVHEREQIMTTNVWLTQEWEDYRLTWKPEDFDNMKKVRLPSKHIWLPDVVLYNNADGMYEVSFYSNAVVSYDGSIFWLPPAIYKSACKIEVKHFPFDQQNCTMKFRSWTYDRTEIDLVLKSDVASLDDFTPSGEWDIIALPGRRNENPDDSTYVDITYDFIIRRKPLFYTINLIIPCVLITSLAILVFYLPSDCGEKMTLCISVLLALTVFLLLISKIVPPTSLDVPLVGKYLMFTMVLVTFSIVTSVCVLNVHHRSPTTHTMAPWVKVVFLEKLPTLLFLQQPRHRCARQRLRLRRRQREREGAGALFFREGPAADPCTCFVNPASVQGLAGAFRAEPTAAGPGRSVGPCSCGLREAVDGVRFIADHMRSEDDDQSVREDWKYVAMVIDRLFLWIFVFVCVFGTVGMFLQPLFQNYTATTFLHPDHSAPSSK
In short: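 Rat cerebral cortical membranes were washed and resuspended in Tris-HCl 50 mM buffer, pH 7.4, then spun at 45000g. Samples held 150-200 µg protein and 0.7 nM [3H]-(-)-cytisine with varying modulator concentrations. Incubation was 75 min at 4 °C in triplicate. Nonspecific binding was defined with 10 µM (-)-nicotine.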

[11] = test system: Mus musculus; assay: Licking latency was measured after 45 min treatment (at dose=1 mg/kg) by using mouse hot plate test; assay type: functional; in short: as §2
[12] = test system: Mus musculus; assay: Licking latency was measured before treatment (at dose=5 mg/kg) by using mouse hot plate test; assay type: functional
In short: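 Male Swiss-Webster mice (22-28 g), 23 ± 1 °C, 12-h light/dark cycle. Hot plate at 52.5 ± 0.1 °C. Mice with pre-drug licking latency below 12 s or over 18 s were rejected. Cutoff 45 s. Compound given sc; latency read before dosing and at 15, 30 and 45 min. 5-12 mice per test.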

[13] = test system: TE-671; assay: Cholinergic interactions was measured with FLIPR device on TE671 cells and given as Effective dose; assay type: functional, cell-based; details: Homo sapiens; in short: as §3
[14] = test system: Mus musculus; assay: Licking latency was measured before treatment (at dose=20 mg/kg) by using mouse hot plate test; assay type: functional; in short: as §2
[15] = test system: Mus musculus; assay: Licking latency was measured after 15 min treatment (at dose=10 mg/kg) by using mouse hot plate test; assay type: functional; in short: as §2
[16] = test system: Mus musculus; assay: Licking latency was measured after 45 min treatment (at dose=20 mg/kg) by using mouse hot plate test; assay type: functional; in short: as §2
[17] = test system: Mus musculus; assay: Licking latency was measured after 15 min treatment (at dose=1 mg/kg) by using mouse hot plate test; assay type: functional; in short: as §2
[18] = test system: Mus musculus; assay: Licking latency was measured after 30 min treatment (at dose=10 mg/kg) by using mouse hot plate test; assay type: functional; in short: as §2
[19] = test system: IMR-32; assay: Cholinergic interactions was measured with FLIPR device on IMR-32 cells of human neuroblastoma clonal line, given as effective dose; assay type: functional, cell-based; in short: as §3
[20] = test system: Mus musculus; assay: Licking latency was measured after 15 min treatment (at dose=5 mg/kg) by using mouse hot plate test; assay type: functional; in short: as §2
[21] = test system: Mus musculus; assay: Licking latency was measured after 30 min treatment (at dose=1 mg/kg) by using mouse hot plate test; assay type: functional; in short: as §2
[22] = test system: Mus musculus; assay: Licking latency was measured after 30 min treatment (at dose=20 mg/kg) by using mouse hot plate test; assay type: functional; in short: as §2
[23] = test system: Mus musculus; assay: Licking latency was measured before treatment (at dose=1 mg/kg) by using mouse hot plate test; assay type: functional; in short: as §2
[24] = organism: Mus musculus; assay: Analgesic efficacy is expressed as percentage of that epibatidine, done on mouse.; assay type: functional
[25] = test system: K177 cell line; assay: Cholinergic interactions was measured with FLIPR device on […] cells and given as EC50.; assay type: functional, cell-based; details: Homo sapiens; in short: as §3
[26] = test system: Mus musculus; assay: Licking latency was measured before treatment (at dose=15 mg/kg) by using mouse hot plate test; assay type: functional; in short: as §2
[27] = test system: Mus musculus; assay: Licking latency was measured after 45 min treatment (at dose=25 mg/kg) by using mouse hot plate test; assay type: functional; in short: as §2
[28] = test system: Mus musculus; assay: MAD: minimal dose able to induce a statistically significant increase of the pain threshold, done on mouse; sc; assay type: functional; in short: as §1
[29] = test system: Mus musculus; assay: Licking latency was measured after 15 min treatment (at dose=15 mg/kg) by using mouse hot plate test; assay type: functional; in short: as §2
[30] = test system: Mus musculus; assay: MNTD:Maximal nontoxic dose of the compound, done on mouse; sc; assay type: functional; in short: as §4
[31] = test system: Mus musculus; assay: Licking latency was measured after 30 min treatment (at dose=25 mg/kg) by using mouse hot plate test; assay type: functional; in short: as §2
[32] = test system: Mus musculus; assay: Licking latency was measured after 45 min treatment (at dose=15 mg/kg) by using mouse hot plate test; assay type: functional; in short: as §2
[33] = test system: Mus musculus; assay: Licking latency was measured after 15 min treatment (at dose=25 mg/kg) by using mouse hot plate test; assay type: functional; in short: as §2
[34] = test system: Mus musculus; assay: Licking latency was measured after 30 min treatment (at dose=15 mg/kg) by using mouse hot plate test; assay type: functional; in short: as §2
[35] = test system: Mus musculus; assay: Licking latency was measured before treatment (at dose=25 mg/kg) by using mouse hot plate test; assay type: functional; in short: as §2
[36] = test system: Mus musculus; assay: Licking latency was measured after 45 min treatment (at dose=10 mg/kg) by using mouse hot plate test; assay type: functional; in short: as §2
[37] = test system: Mus musculus; assay: Licking latency was measured after 15 min treatment (at dose=25 mg/kg) by using mouse hot plate test (*P<0.01); assay type: functional; in short: as §2
[38] = test system: Mus musculus; assay: Licking latency was measured after 45 min treatment (at dose=25 mg/kg) by using mouse hot plate test (*P<0.05); assay type: functional; in short: as §2
[39] = test system: Mus musculus; assay: Licking latency was measured after 30 min treatment (at dose=25 mg/kg) by using mouse hot plate test(*P<0.05); assay type: functional; in short: as §2
[40] = test system: Mus musculus; assay: 15.5 Licking latency was measured after 15 min treatment (at dose=5 mg/kg) by using mouse hot plate test; assay type: functional; in short: as §2

Row | SMILES | Licking latency [2] [s] | Licking latency [4] [s] | Licking latency [6] [s] | Licking latency [12] [s] | Licking latency [15] [s] | Licking latency [18] [s] | Analgesic efficacy compared to morphine [9] [%] | MAD [28] [mg/kg] | MNTD [30] [mg/kg] | Analgesic efficacy compared to epibatidine [24] [%] | Licking latency [35] [s] | Licking latency [36] [s] | further results
1 | Clc1ccc(N2CC3CCC(C2)N3)nn1 | 26.5 | 14.2 | 28.5 | 13.7 | 32.3 | 38.3 |  |  |  |  |  |  | MAD [1]: 1 mg/kg; Intrinsic activity [3]: 9.6%; Intrinsic activity [5]: 122.6%; MNTD [7]: 30 mg/kg; Intrinsic activity [8]: 164%; Efficacy [9]: 136%; Ki [10]: 4.1 µM; Licking latency [11]: 21.5 s; EC50 [13]: > 1000 µM; Licking latency [14]: 14.3 s; Licking latency [16]: 33.8 s; Licking latency [17]: 21.5 s; EC50 [19]: 12.2 µM; Licking latency [20]: 27.8 s; Licking latency [21]: 25.6 s; Licking latency [22]: 39.8 s; Licking latency [23]: 13.5 s; Efficacy [24]: 167%; EC50 [25]: 24 µM
2 | Clc1cccc(N2CC3CCC(C2)N3)n1 |  |  |  |  |  |  | 116 | 15 | 30 | 142 | 14.6 |  | Licking latency [26]: 13.5 s; Licking latency [27]: 34.2 s; Licking latency [29]: 23.6 s; Licking latency [31]: 37 s; Licking latency [32]: 22 s; Licking latency [33]: 31.9 s; Licking latency [34]: 22.1 s
3 | CCN1C2CCC1CN(c1ccc(Cl)nn1)C2 |  | 13.2 |  |  | 19.3 | 18.4 | 61 | 10 | 20 | 74 | 14.3 | 16.4 | Licking latency [37]: 26 s; Licking latency [38]: 20.8 s; Licking latency [39]: 20.5 s
4 | Clc1cncc(N2CC3CCC(C2)N3)n1 | 15.7 | 13.6 | 15.5 | 15.1 | 24.6 | 22.5 | 57 | 5 | 15 | 70 |  | 22.3 | Licking latency [40]: 19.7 s
